Results on 13 molecules are retold here after ChEMBL document CHEMBL1140176, “Intracellular trapping of cycloSal-pronucleotides: modification of prodrugs with amino acid esters” (J Med Chem, 2008).

Data set [1] is described as follows: Stability in 25 mM phosphate buffer assessed as hydrolysis half life at pH 7.3. Conditions: for half-life: phosphate buffer; for t1/2: buffer. In kind it is physicochemical.
A short description of data set [2]: (§1) Stability in human CEM cell extract assessed as hydrolysis half life at pH 6.9. In kind it is ADME, CCRF-CEM. The following applies: CEM cell extract.
In data set [3] the test system is Human immunodeficiency virus 1. As to the kind of experiment: Antiviral activity against HIV1 in human CEM cells. The following applies: Human immunodeficiency virus 1, CCRF-CEM. The class given is functional, organism-based. In a few lines:
(§2)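 CEM/0 cells at 4 × 10⁵ cells/mL infected with HIV-1 or HIV-2 (ROD, stocks from infected MT-4 supernatants) at ~100 CCID₅₀/mL, mixed 1:1 with serial compound dilutions. Giant cell formation scored microscopically after 4-5 days.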

Data set [4] has as its system Human immunodeficiency virus 2. As to the kind of experiment: Antiviral activity against HIV2 ROD in thymidine kinase deficient human CEM cells. The class given is functional, organism-based, CCRF-CEM. In a few lines: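 Thymidine kinase-deficient CEM/TK⁻ cells at 4 × 10⁵ cells/mL infected with HIV-2 ROD at ~100 CCID₅₀/mL, then mixed 1:1 with compound dilutions. Microscopic scoring of giant cell formation at 4-5 days. EC50 is the mean of two to three independent experiments.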

Data set [5] relates to Human immunodeficiency virus 2. The experiment in a line: Antiviral activity against HIV2 ROD in human CEM cells. The class given is functional, organism-based, CCRF-CEM. The method, boiled down: as §2
A short description of data set [6]: (§3) Cytotoxicity against human CEM cells. The class given is cell-based, CCRF-CEM. The following applies: CEM cells. The method, boiled down: (§4)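 Wild-type CEM cells exposed to test compound dilutions. Value reported as 50% cytotoxic concentration.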
For data set [7], the system named is CCRF-CEM. The description is as §1. The class given is ADME. Conditions: ccrf-cem.
The test system of a further data set is Serum. As to the kind of experiment: Stability in human serum assessed as hydrolysis half life at pH 6.8. In kind it is ADME, cell-free. The method, boiled down: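 Human serum at 50%, diluted with phosphate buffered saline to pH 6.8. Triester conversion followed over time and hydrolysis half-life derived.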
Data set [8] relates to CCRF-CEM. Described as §3. The following applies: ccrf-cem. The class given is cell-based. In a few lines:
as §4

[9] abbreviates: Human immunodeficiency virus 2, ROD, CCRF-CEM.

Each structure is given as a SMILES string.

For `COC(=O)[C@@H]1CCCN1C(=O)CCc1ccc2c(c1)COP(=O)(OC[C@@H]1C=C[C@H](n3cc(C)c(=O)[nH]c3=O)O1)O2` (some centres not stated), the results for the half-life in [1] and in [2] were 7.9 h and 1.1 h, respectively. Besides, the results for the EC50 in data set [3], in data set [4] (setting [9]) and in data set [5] (setting [9]) were 1300 nM, 2800 nM and 1600 nM, respectively. The molecule also yielded a CC50 in data set [6] of 182000 nM.
For the molecule `Cc1cn([C@H]2C=C[C@@H](COP3(=O)OCc4cc(CCC(=O)N5CCC[C@H]5C(=O)OCc5ccccc5)ccc4O3)O2)c(=O)[nH]c1=O` (some centres not stated), the results for the half-life in data set [1] and in data set [2] were 6.1 h and 0.4 h, respectively. Further, the EC50 was 700 nM in data set [3], 21000 nM in data set [4] (setting [9]) and 1100 nM in data set [5] (setting [9]). The molecule also showed a CC50 in data set [6] of 46000 nM.
Regarding `Cc1cn([C@H]2C=C[C@@H](COP3(=O)OCc4cc(CCC(=O)O)ccc4O3)O2)c(=O)[nH]c1=O` (some centres not stated), the half-life in data set [1] was 13 h. The EC50 is 140 nM in data set [3], 50000 nM in data set [4] (setting [9]) and 800 nM in data set [5] (setting [9]). In [6], the CC50 stood at 74000 nM.
As for `Cc1cn([C@H]2C=C[C@@H](CO)O2)c(=O)[nH]c1=O` [STAVUDINE], the EC50 in [3] came out at 480 nM; in data set [4] (setting [9]), 47500 nM; in [5] (setting [9]), 630 nM. In [6], this molecule gave a CC50 of 234000 nM.
For `Cc1cn([C@H]2C=C[C@@H](COP3(=O)OCc4cc(CCC(=O)N[C@@H](C)C(=O)OCc5ccccc5)ccc4O3)O2)c(=O)[nH]c1=O` (stereo in doubt; form 1), the t1/2 in data set [1] is 4.5 h; in the data set on CCRF-CEM [7], 0.5 h; with Serum, 4.4 h. The same molecule registered an EC50 in [5] (ccrf-cem) of 300 nM. The molecule also returned a CC50 in the data set on CCRF-CEM [8] of 48000 nM.
On to `COC(=O)CNC(=O)CCc1ccc2c(c1)COP(=O)(OC[C@@H]1C=C[C@H](n3cc(C)c(=O)[nH]c3=O)O1)O2` (some centres not stated), for which the values for the half-life in data set [1] and in data set [2] were 6.5 h and 4.5 h, respectively. In addition, the EC50 in [3] is 2000 nM; in data set [4] (setting [9]) it was 4000 nM; in data set [5] (setting [9]) it was 1600 nM. Moreover, the cytotoxic concentration (CC50) in data set [6] is 220000 nM.
In the case of `Cc1cn([C@H]2C=C[C@@H](COP3(=O)OCc4cc(CCC(=O)N[C@@H](C)C(=O)OC(C)(C)C)ccc4O3)O2)c(=O)[nH]c1=O` (some centres not stated), the half-life in [1] was 5.7 h; in data set [2] it was 6.8 h. Also, the EC50 in data set [3] was 300 nM; in data set [4] (setting [9]), 3800 nM; in data set [5] (setting [9]), 400 nM. The midpoint of cytotoxicity in data set [6], the CC50, lay at 53000 nM.
Consider `COC(=O)[C@H](C)NC(=O)CCc1ccc2c(c1)COP(=O)(OC[C@@H]1C=C[C@H](n3cc(C)c(=O)[nH]c3=O)O1)O2` (some centres not stated), for which the values for the half-life in data set [1] and in data set [2] were 6.4 h and 1.1 h, respectively. The results for the EC50 in [3], in data set [4] (setting [9]) and in [5] (setting [9]) were 800 nM, 2500 nM and 700 nM, respectively. In [6], half-maximal cytotoxicity (CC50) was put at 152000 nM.
Take `Cc1cn([C@H]2C=C[C@@H](COP3(=O)OCc4cc(CCC(=O)N[C@@H](C)C(=O)OCc5ccccc5)ccc4O3)O2)c(=O)[nH]c1=O` (stereo in doubt; form 3): the half-life in [1] is 6.4 h. The EC50 in data set [3] is 300 nM; in data set [4] (ccrf-cem), 300 nM; in data set [5] (setting [9]) it was 400 nM. This molecule displayed a CC50 in the data set with CCRF-CEM [8] of 23000 nM.
Consider `Cc1cn([C@H]2C=C[C@@H](COP3(=O)OCc4cc(CCC(=O)N[C@@H](C)C(=O)O)ccc4O3)O2)c(=O)[nH]c1=O` (some centres not stated), for which the half-life in data set [1] is 12 h; in [2] it was 7 h. Moreover, the values for the EC50 in data set [3], in data set [4] (setting [9]) and in data set [5] (setting [9]) were 500 nM, 4100 nM and 400 nM, respectively. Moreover, it took 77000 nM to reach half-maximal cytotoxicity in data set [6] (CC50).
Regarding `Cc1cn([C@H]2C=C[C@@H](COP3(=O)OCc4cc(CCC(=O)NCC(=O)OCc5ccccc5)ccc4O3)O2)c(=O)[nH]c1=O` (some centres not stated), the values for the half-life in data set [1] and in data set [2] were 6.2 h and 4.8 h, respectively. Moreover, the EC50 in [3] came to 310 nM; in data set [4] (setting [9]) it was 400 nM; in [5] (setting [9]) it was 470 nM. The molecule further gave a CC50 in data set [6] of 75000 nM.
`COC(=O)[C@@H](C)NC(=O)CCc1ccc2c(c1)COP(=O)(OC[C@@H]1C=C[C@H](n3cc(C)c(=O)[nH]c3=O)O1)O2` (some centres not stated): the half-life in data set [1] was 5 h; in [2], 6.2 h. In addition, the EC50 in [3] was found to be 400 nM; in data set [4] (setting [9]) it was 4200 nM; in data set [5] (setting [9]), 400 nM. In [6], this molecule had a CC50 of 61000 nM.
For the molecule `Cc1cn([C@H]2C=C[C@@H](COP3(=O)OCc4cc(CCC(=O)N[C@@H](C)C(=O)OCc5ccccc5)ccc4O3)O2)c(=O)[nH]c1=O` (stereo in doubt; form 2), the t1/2 was found to be 8.8 h in data set [1] and 1.3 h with Serum. In addition, the half-life in [2] was 0.5 h. The molecule further gave an EC50 in data set [4] (ccrf-cem) of 1000 nM. The same molecule had a CC50 in the data set on CCRF-CEM [8] of 61000 nM.

The half-life is the time needed for the level to fall by half in the phase considered. The term EC50 denotes the concentration that produces a half-maximal response. A low value points to an effect from little substance. For orientation: CC50 means the concentration giving 50% cytotoxicity. Higher therefore signals better tolerance by the cells.
